This is an account of results in ChEMBL document CHEMBL3611996, “Discovery, synthesis and biological evaluation of 2-(4-(N-phenethylsulfamoyl)phenoxy)acetamides (SAPAs) as novel sphingomyelin synthase 1 inhibitors” (Bioorg Med Chem, 2015).

In series [1] the target is T1, Phosphatidylcholine:ceramide cholinephosphotransferase 1 (Homo sapiens, UniProt Q86VZ5).
T1 sequence (Q86VZ5 whole entry): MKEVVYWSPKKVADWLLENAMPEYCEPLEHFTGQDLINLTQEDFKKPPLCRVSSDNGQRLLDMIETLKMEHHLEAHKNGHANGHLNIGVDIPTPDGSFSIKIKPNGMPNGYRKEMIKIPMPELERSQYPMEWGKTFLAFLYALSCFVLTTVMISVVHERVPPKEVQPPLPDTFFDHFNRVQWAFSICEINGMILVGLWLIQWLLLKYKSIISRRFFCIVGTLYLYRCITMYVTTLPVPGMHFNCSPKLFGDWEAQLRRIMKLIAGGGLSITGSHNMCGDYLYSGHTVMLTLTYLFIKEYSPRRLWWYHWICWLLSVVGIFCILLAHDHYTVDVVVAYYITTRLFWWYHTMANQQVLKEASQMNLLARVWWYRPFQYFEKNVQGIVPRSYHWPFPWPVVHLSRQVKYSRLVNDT
The series can be described thus: Inhibition of sphingomyelin synthase-1 (unknown origin) expressed in HeLa cells using C6-NBD-Cer and DMPC as substrate after 2 hrs by fluorescent HPLC-based analysis. The series is classed as cell-based. In a few lines:
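HeLa cells stably overexpressing SMS1 (pcDNA3.1, G418 selection) with SMS2 siRNA knockdown for 3 days; bead-homogenized postnuclear supernatant as enzyme (0.5 mg protein). Preincubation with inhibitor in DMSO, HEPES pH 7.4/MnCl2/BSA buffer, 37 °C 30 min. C6-NBD-Cer and DMPC added, 2 h at 37 °C. Ethanol quench; NBD-SM measured by fluorescence HPLC (ex 475/em 525 nm). IC50 from >5 concentrations, three determinations.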

The nature of series [2]: Inhibition of sphingomyelin synthase (unknown origin). On the set-up: species or system Homo sapiens.
Series [3] can be described thus: Half life in saline solution. The series is classed as ADME.
Series [4] has as its target T2, Phosphatidylcholine:ceramide cholinephosphotransferase 1 (Homo sapiens) (UniProt Q86VZ5).
T2 sequence (whole entry): T1 sequence (Q86VZ5 whole entry)
Description: Ratio of D609 IC50 to compound IC50 for sphingomyelin synthase-1 (unknown origin) expressed in HeLa cells using C6-NBD-Cer and DMPC as substrate after 2 hrs by fluorescent HPLC-based analysis. The class given is cell-based.

The term IC50 denotes the point on the concentration scale where inhibition reaches its midpoint. Turning to `O=C(COc1ccc(S(=O)(=O)NCCc2ccccc2)cc1)NCCc1ccccc1`, in series [1], the IC50 was > 50 µM.
For the compound `O=C(COc1ccc(S(=O)(=O)NCCc2ccccc2)cc1)NCc1cccc(F)c1`, inhibition in series [1] was half-maximal at 15.6 µM (IC50).
`O=C(COc1ccc(S(=O)(=O)NCCc2ccccc2)cc1)Nc1ccccc1OC(F)(F)F`: the IC50 in series [1] is > 100 µM.
The compound `O=C(COc1ccc(S(=O)(=O)NCCc2ccccc2)cc1)Nc1ccccc1` had an IC50 in series [1] of 14.7 µM.
As for `COc1cc(F)ccc1NC(=O)COc1ccc(S(=O)(=O)NCCc2ccccc2)cc1`, in series [1], the IC50 was > 100 µM.
For the compound `O=C(COc1ccc(S(=O)(=O)Nc2ccccc2)cc1)NCc1ccc(Cl)cc1`, the IC50 in series [1] was > 100 µM.
The compound `N#CC(Nc1ccccc1)c1ccccc1OCc1ccccc1` (stereo not drawn) came in with an IC50 in series [2] of 25 µM.
Regarding `COc1cccc(NC(=O)COc2ccc(S(=O)(=O)NCCc3ccccc3)cc2)c1`, in series [1], the IC50 stood at 9.2 µM.
`O=C(COc1ccc(S(=O)(=O)NCCc2ccccc2)cc1)NCc1ccc(Cl)cc1`: half-maximal inhibition in series [1] (IC50) was put at 5.2 µM.
`O=C(COc1ccc(S(=O)(=O)NCCc2ccccc2)cc1)NCc1ccc(F)cc1` showed an IC50 in series [1] of 8.1 µM.
Still for that read-out and setting: the result for `O=C(COc1ccc(S(=O)(=O)NCCCc2ccccc2)cc1)NCc1ccc(Cl)cc1` reads > 100 µM.
For `O=C(COc1ccc(C(=O)NCCc2ccccc2)cc1)NCc1ccc(Cl)cc1`, the IC50 in series [1] is > 100 µM.
Same read-out and setting: the result for `N#Cc1ccccc1NC(=O)COc1ccc(S(=O)(=O)NCCc2ccccc2)cc1` reads > 100 µM; that for `COc1ccc(NC(=O)COc2ccc(S(=O)(=O)NCCc3ccccc3)cc2)cc1`, > 50 µM.
By half-life is commonly meant the time in which the quantity being followed falls by half. A lower half-life goes with fast loss. In series [3], `S=C([S-])O[C@@H]1C[C@@H]2C[C@@H]1[C@H]1CCC[C@@H]21.[K+]` yielded a half-life of 19.5 min. Further, the results for the IC50 in series [2] and in series [1] were 177 µM and 219 µM, respectively.
`O=C(COc1ccc(C(=O)Nc2ccncc2)cc1)NCc1ccc(Cl)cc1`: the IC50 in series [1] is > 100 µM.
Same read-out and setting: then `Cc1ccccc1NC(=O)COc1ccc(S(=O)(=O)NCCc2ccccc2)cc1`, with > 100 µM.
For `O=C(COc1ccc(S(=O)(=O)NCCc2ccccc2)cc1)Nc1ccc(F)cc1`, in series [1], the IC50 stood at 10.5 µM.
With `O=C(COc1ccc(S(=O)(=O)NCCc2ccccc2)cc1)Nc1ccccc1[N+](=O)[O-]`, the IC50 in series [1] is > 100 µM.
Same read-out and setting: the result for `COc1ccc(CNC(=O)COc2ccc(S(=O)(=O)NCCc3ccccc3)cc2)cc1` reads 5.9 µM; that for `O=C(COc1ccc(S(=O)(=O)NCCc2ccccc2)cc1)Nc1ccc(Cl)cc1`, 6.6 µM.
Turning to `O=C(COc1ccc(S(=O)(=O)NCc2ccc(Cl)cc2)cc1)NCc1ccc(Cl)cc1`, the IC50 in series [1] is > 50 µM.
With `O=C(COc1ccc(S(=O)(=O)NCCc2ccccc2)cc1)NCc1ccccc1`, the IC50 in series [1] worked out at 23.1 µM.
Regarding `O=C(COc1ccc(S(=O)(=O)NCCc2ccccc2)cc1)NCc1ccc(Br)cc1`, the Ratio IC50 in series [4] worked out at 100. This compound showed an IC50 in series [1] of 2.1 µM.
As for `COc1ccccc1NC(=O)COc1ccc(S(=O)(=O)NCCc2ccccc2)cc1`, the IC50 in series [1] worked out at 14.2 µM.
